Experimental data gathered from unrelated publications.
Protocols differ between the studies behind these lines. pIC50: −log10 of the molar value. Converted amounts (≈) assume the structure as drawn.

| Compound | target or system | assay | test system | conditions | endpoint | result |
| --- | --- | --- | --- | --- | --- | --- |
| CCCCCCN(CC1COC2(CCN(C(=O)C3(c4ccccc4)CCCC3)CC2)O1)S(=O)(=O)N(C)Cc1ccccc1 (centres unmarked) | Chikungunya virus | viral replication, inhibitor |  | 40 µM | inhibition | 70% |
| CC[C@H](C)C[C@H](C)CCCCCCCCC(=O)N[C@H]1C[C@@H](O)[C@@H](NCCN)NC(=O)[C@@H]2[C@@H](O)CCN2C(=O)[C@H]([C@H](O)CCN)NC(=O)[C@H]([C@H](O)[C@@H](O)c2ccc(O)cc2)NC(=O)[C@@H]2C[C@@H](O)CN2C(=O)[C@H]([C@@H](C)O)NC1=O | Candidozyma auris | microbial killing, broth dilution |  | 48 h | MFC | 8 µg/mL (≈ 7.32 µM) |
| CC(C)C[C@@H](NC(=O)[C@H](C)NC(=O)CNC(=O)[C@@H](NC=O)C(C)C)C(=O)N[C@@H](C)C(=O)N[C@@H](C(=O)N[C@H](C(=O)N[C@@H](C(=O)N[C@@H](Cc1c[nH]c2ccccc12)C(=O)N[C@H](CC(C)C)C(=O)N[C@@H](Cc1ccc2[nH]ccc2c1)C(=O)N[C@H](CC(C)C)C(=O)N[C@@H](Cc1c[nH]c2ccccc12)C(=O)N[C@H](CC(C)C)C(=O)N[C@@H](Cc1c[nH]c2ccccc12)C(=O)NCCO)C(C)C)C(C)C)C(C)C | MCF7 | cell growth or viability, SRB |  | 48 h | GI50 | 0.106 µM |
| O=c1c2ccccc2[se]n1-c1ccccc1 | Chikungunya virus | viral replication | Vero | 24 h | pIC50 | 5.69 |
| Cc1ccc(C=Nc2ccc(SCc3cc(=O)c(O)co3)cc2)cc1 |  | DPPH scavenging, absorbance |  | 30 min | pIC50 | 5.04 |
| O=C(NCc1ccc(F)cc1)c1cn(Cc2ccc(F)cc2)c2ccc(Oc3ccccc3)cc2c1=O | MCF7 | cell growth or viability, MTT |  |  | pIC50 | ≤ 3.70 |
| O=C(N1CCC2(CC1)OCC(CN1CCCCS1(=O)=O)O2)C1(c2ccc(Cl)cc2)CCCC1 (centres unmarked) | Chikungunya virus | viral replication, inhibitor |  | 40 µM | inhibition | 55% |
| O=C(NCc1ccc(C(F)(F)F)cc1)c1cn(Cc2ccc(Cl)cc2)c2ccc(Oc3ccccc3)cc2c1=O | MCF7 | cell growth or viability, MTT |  | 24 h | pIC50 | 3.75 |
| O=c1cc(CSc2ccc(N=Cc3ccccc3[N+](=O)[O-])cc2)occ1O |  | DPPH scavenging, absorbance |  | 30 min | pIC50 | 4.85 |
| O=C(NCc1ccccc1)c1cn(Cc2ccc(C(F)(F)F)cc2)c2ccc(Oc3ccccc3)cc2c1=O | MCF7 | cell growth or viability, MTT |  | 48 h | pIC50 | 5.19 |
| CC(C)C[C@@H](NC(=O)[C@H](C)NC(=O)CNC(=O)[C@@H](NC=O)C(C)C)C(=O)N[C@@H](C)C(=O)N[C@@H](C(=O)N[C@H](C(=O)N[C@@H](C(=O)N[C@@H](Cc1c[nH]c2ccccc12)C(=O)N[C@H](CC(C)C)C(=O)N[C@@H](Cc1cc2ccccc2[nH]1)C(=O)N[C@H](CC(C)C)C(=O)N[C@@H](Cc1c[nH]c2ccccc12)C(=O)N[C@H](CC(C)C)C(=O)N[C@@H](Cc1c[nH]c2ccccc12)C(=O)NCCO)C(C)C)C(C)C)C(C)C | MCF7 | cell growth or viability, SRB |  | 48 h | GI50 | 0.0233 µM |
| COc1ccc(C=Nc2ccc(SCc3cc(=O)c(O)co3)cc2)cc1 |  | DPPH scavenging, absorbance |  | 30 min | pIC50 | 4.81 |
| O=C(NCc1ccc(F)cc1)c1cn(Cc2ccc(C(F)(F)F)cc2)c2ccc(Oc3ccccc3)cc2c1=O | MCF7 | cell growth or viability, MTT |  | 48 h | pIC50 | 5.36 |
| Cc1cccc(C=Nc2ccc(SCc3cc(=O)c(O)co3)cc2)c1 |  | DPPH scavenging, absorbance |  | 30 min | pIC50 | 4.57 |
| O=C(NCc1ccc(Cl)cc1)c1cn(Cc2ccc(Cl)cc2)c2ccc(Oc3ccccc3)cc2c1=O | MCF7 | cell growth or viability, MTT |  | 48 h | pIC50 | 3.77 |
| CCCCS(=O)(=O)NCC1COC2(CCN(C(=O)C3(c4ccccc4)CCCC3)CC2)O1 (centres unmarked) | Chikungunya virus | viral replication, inhibitor |  | 40 µM | inhibition | 95% |
| O=c1cc(CSc2ccc(N=Cc3ccccc3C(F)(F)F)cc2)occ1O |  | DPPH scavenging, absorbance |  | 30 min | pIC50 | 4.44 |
